{"source": "ChEMBL document CHEMBL2331364", "about": "“A synthetic dolastatin 10 analogue suppresses microtubule dynamics, inhibits cell proliferation, and induces apoptotic cell death” (J Med Chem, 2013)", "key": {"HeLa [1]": {"tested_on": "HeLa", "assay": "Inhibition of microtubule-kinetochore tension in human HeLa cells assessed as BubR1 accumulation at kinetochoric region at 15 to 45 nM after 24 hrs by Hoechst 33258 dye-based Hec1 staining assay", "format": "cell-based"}, "HeLa [2]": {"tested_on": "HeLa", "assay": "Induction of apoptosis in human HeLa cells assessed as procaspase-3 activation at 30 nM after 24 hrs by Western blot analysis", "format": "functional, cell-based", "procedure,_shortened": "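HeLa cells were treated with vehicle or 30 nM for 24 h and washed twice in PBS. Lysates were Western blotted with antibodies to JNK1, phospho-JNK, procaspase-3 and PARP.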"}, "HeLa [3]": {"tested_on": "HeLa", "assay": "Induction of interphase microtubule depolymerization in human HeLa cells at 35 nM after 3 hrs by Hoechst 33258 dye-based fluorescence microscopy", "format": "cell-based", "procedure,_shortened": "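HeLa cells were given a brief 3 h exposure to 35 nM. Interphase microtubules were then immunostained and examined by fluorescence microscopy.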"}, "MCF7 [4]": {"tested_on": "MCF7", "assay": "Cytotoxicity against human MCF7 cells after 24 to 48 hrs by trypan blue assay", "format": "functional, cell-based", "procedure,_shortened": "(§1)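 Cells were seeded at 1 × 10^5 cells/mL, grown 24 h at 37 °C in 5% CO2, then given vehicle (0.1% DMSO) or 1–80 nM for a further 24 or 48 h. Attached plus floating cells were counted after trypan blue staining. Percent inhibition was plotted against concentration to give IC50. Average of three independent experiments.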"}, "Tubulin": {"target": "Tubulin", "assay": "(§2) Binding affinity to tubulin (unknown origin) after 15 mins by fluorescence spectrophotometry", "format": "protein-complex assay, Homo sapiens", "procedure,_shortened": "(§3)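 Goat brain tubulin (2 μM) was incubated with ligand (5–100 μM) in 25 mM Pipes pH 6.8 for 15 min at 25 °C, read with excitation 295 nm and emission 336 nm in a 0.3 cm cell. No inner-filter correction was applied. ΔF was fitted to a quadratic binding equation to give Kd. Value is the average of five independent experiments.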"}, "Tubulin (Homo sapiens)": {"target": "Tubulin (Homo sapiens) (UniProt P68371+Q9H4B7+P0DPH7+P68366+Q13509+Q71U36+P04350+Q3ZCM7+P07437+P68363+Q9BQE3+Q6PEY2+Q13885+Q9BVA1+Q9BUF5)", "assay": "as §2", "format": "protein-complex assay", "procedure,_shortened": "as §3"}, "MCF7 [5]": {"tested_on": "MCF7", "assay": "Inhibition of microtubule (unknown origin) dynamics in GFP-tubulin transfected human MCF7 cells assessed as increase in microtubule pause time at 15 nM by confocal laser scanning microscopy relative to control", "format": "cell-based", "procedure,_shortened": "(§4)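 EGFP-tubulin-transfected MCF-7 cells grown in EMEM with 10% FBS at 37 °C in 5% CO2, exposed to 15 nM compound (DMSO vehicle) or vehicle. Individual microtubules were followed by time-lapse confocal laser scanning microscopy and life-history traces were recorded. Kinetic parameters were derived from these traces, 20 microtubules per condition. Significance was tested by one-way ANOVA.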"}, "HeLa [6]": {"tested_on": "HeLa", "assay": "Induction of apoptosis in human HeLa cells assessed as late apoptotic cells at 30 nM after 24 hrs by annexin V/propidium iodide staining-based FACS flow cytometry", "format": "functional, cell-based", "procedure,_shortened": "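HeLa cells were grown with vehicle (0.1% DMSO) or 7, 15 and 30 nM for 24 h and stained with an annexin V/propidium iodide kit. Stage was scored as annexin V-positive with weak PI (early/mid) or positive for both (late).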"}, "Homo sapiens [7]": {"species_on_record": "Homo sapiens", "assay": "Inhibition of microtubule (unknown origin) assembly at 1 uM incubated for 15 mins prior to GTP addition measured for 30 mins by 90 degree light scattering-based fluorescence spectrophotometric method", "procedure,_shortened": "(§5)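 MAP-rich tubulin (1 mg/mL) was preincubated with 1, 3, 5 or 10 μM in PEM buffer (25 mM Pipes pH 6.8, 3 mM MgCl2, 1 mM EGTA) for 15 min on ice. GTP (1 mM) was then added and assembly monitored by 90° light scattering at 400 nm for 30 min at 37 °C.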"}, "MCF7 [8]": {"tested_on": "MCF7", "assay": "Inhibition of microtubule (unknown origin) dynamics in GFP-tubulin transfected human MCF7 cells assessed as decrease in microtubule growth rate at 15 nM by confocal laser scanning microscopy relative to control", "format": "cell-based", "procedure,_shortened": "(§6)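 EGFP-tubulin transfected MCF-7 cells were treated with vehicle or 15 nM, and individual microtubules were tracked by confocal laser scanning microscopy, 20 microtubules per condition. Life-history parameters were derived as previously described. Significance was tested by one-way ANOVA.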"}, "HeLa [9]": {"tested_on": "HeLa", "assay": "Induction of mitotic microtubule depolymerization in human HeLa cells at 30 nM after 24 hrs by Hoechst 33258 dye-based fluorescence microscopy", "format": "cell-based"}, "HeLa [10]": {"tested_on": "HeLa", "assay": "Cytotoxicity against human HeLa cells after 24 to 48 hrs by trypan blue assay", "format": "functional, cell-based", "procedure,_shortened": "as §1"}, "MCF7 [11]": {"tested_on": "MCF7", "assay": "Inhibition of microtubule (unknown origin) dynamics in GFP-tubulin transfected human MCF7 cells assessed as decrease in microtubule catastrophe frequency at 15 nM by confocal laser scanning microscopy relative to control", "format": "cell-based", "procedure,_shortened": "as §6"}, "MCF7 [12]": {"tested_on": "MCF7", "assay": "Inhibition of microtubule (unknown origin) dynamics in GFP-tubulin transfected human MCF7 cells assessed as microtubule shortening rate at 15 nM by confocal laser scanning microscopy (reference value: 16.4 +/- 5 um/min)", "format": "cell-based", "procedure,_shortened": "as §4"}, "Homo sapiens [13]": {"species_on_record": "Homo sapiens", "assay": "Inhibition of microtubule (unknown origin) assembly at 1 to 10 uM incubated for 15 mins prior to GTP addition measured for 30 mins by 90 degree light scattering-based fluorescence spectrophotometric method", "procedure,_shortened": "as §5"}, "HeLa [14]": {"tested_on": "HeLa", "assay": "Induction of mitotic microtubule depolymerization in human HeLa cells assessed as unorganized chromosomes at metaphase plate at 15 nM after 24 hrs by Hoechst 33258 dye-based fluorescence microscopy", "format": "cell-based"}, "HeLa [15]": {"tested_on": "HeLa", "assay": "Induction of apoptosis in human HeLa cells assessed as genomic DNA fragmentation at 7 to 30 nM after 40 hrs by ethidium bromide staining-based electrophoresis", "format": "functional, cell-based"}, "Capra hircus": {"species_on_record": "Capra hircus", "assay": "Inhibition of goat brain tubulin polymerization at 5 uM incubated for 20 mins prior to GTP addition measured for 30 mins by 90 degree light scattering-based fluorescence spectrophotometric method", "procedure,_shortened": "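Goat brain tubulin (10 μM) was preincubated with compound (5 μM; or 1, 5, 7, 10 μM) in 1 M monosodium glutamate, 3 mM MgCl2, 1 mM EGTA, 25 mM Pipes pH 6.8 on ice for 20 min. GTP (1 mM) was then added and assembly followed by 90° light scattering at 400 nm for 30 min at 37 °C. Experiment run twice.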"}, "HeLa [16]": {"tested_on": "HeLa", "assay": "Induction of interphase microtubule depolymerization in human HeLa cells at 7 nM after 24 hrs by Hoechst 33258 dye-based fluorescence microscopy relative to control", "format": "cell-based"}}, "note": "The source made the active and inactive calls. The calls are words filed in the database; no cut-off is given here.", "data": [{"smiles": "CC[C@H](C)[C@@H]([C@@H](CC(=O)NC[C@H]1O[C@H](C(=O)NCCc2ccccc2)[C@@H](OC)[C@@H]1OC)OC)N(C)C(=O)[C@@H](NC(=O)[C@@H](NC)C(C)C)C(C)C", "values": [{"measurement": "Activity", "setting": "HeLa [1]", "result": "Active"}, {"measurement": "Activity", "setting": "HeLa [2]", "result": "Active"}, {"measurement": "Activity", "setting": "HeLa [3]", "result": "Active"}, {"measurement": "IC50", "setting": "MCF7 [4]", "result": 15, "unit": "nM"}, {"measurement": "Kd", "setting": "Tubulin", "result": 29.4, "unit": "µM"}, {"measurement": "Activity", "setting": "Tubulin (Homo sapiens)", "result": "Dose-dependent effect"}, {"measurement": "inhibition", "setting": "MCF7 [5]", "result": 50, "unit": "%"}, {"measurement": "Activity", "setting": "HeLa [6]", "result": "Active"}, {"measurement": "inhibition", "setting": "Homo sapiens [7]", "result": 13, "unit": "%"}, {"measurement": "inhibition", "setting": "MCF7 [8]", "result": 27, "unit": "%"}, {"measurement": "Activity", "setting": "HeLa [9]", "result": "Active"}, {"measurement": "IC50", "setting": "HeLa [10]", "result": 6.8, "unit": "nM"}, {"measurement": "inhibition", "setting": "MCF7 [11]", "result": 32, "unit": "%"}, {"measurement": "Activity", "setting": "MCF7 [12]", "result": 12, "unit": "um/min"}, {"measurement": "inhibition", "setting": "Homo sapiens [13]", "result": "Active"}, {"measurement": "Activity", "setting": "HeLa [14]", "result": "Active"}, {"measurement": "Activity", "setting": "HeLa [15]", "result": "Active"}, {"measurement": "inhibition", "setting": "Capra hircus", "result": 37, "unit": "%"}, {"measurement": "Activity", "setting": "HeLa [16]", "result": "inactive"}]}]}
